Screening data (PubChem BioAssay)
Kir21 block: inhibitors of mouse Kir2.1 inward-rectifier potassium channel; B-score at 10 µM; HEK293-Kir2.1, FluxOR thallium flux fluorescence; active compounds read low; actives 0.85% (n = 310,000); AID 1672; P35561;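 active = fluorescence ratio B-score at or below minus 3 SD of library scores, with starting-brightness B-score within 2 SD, cut at about -4.2 in these data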;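 also: channel flux triggered by added potassium and thallium sulfate stimulus; B-score of peak minus minimum fluorescence over baseline after thallium stimulus; more negative B-score means stronger Kir2.1 block with less thallium influx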
KCNQ1 pot: potentiates or activates the human KCNQ1 potassium channel; P51787; CHO-K1 KCNQ1, thallium flux FluxOR fluorescence; active compounds read high; B-score at 10 µM; actives 0.35% (n = 310,000); AID 2648;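 active = fluorescence ratio B-score, a plate-corrected score, at least three library SD, with initial intensity B-score within 5 SD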
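System: CHO-K1 cells stably expressing KCNQ1 / Medium: assay buffer for compound exposure, DMSO matched across wells / Reagent: thallium- and potassium-containing depolarizing buffer / Compound: one concentration, matched DMSO / Incubation: 20 min compound pretreatment at room temperature / Measured by: kinetic FluxOR fluorescence, 10 s baseline plus 110 s post-stimulus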
KCNQ1 block: human KCNQ1 channel inhibition; CHO-K1 KCNQ1, FluxOR thallium flux fluorescence; active compounds read high; actives 1.3% (n = 310,000); B-score at 10 µM; P51787;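 active = compounds whose thallium flux B-score, printed positive for inhibition, exceeds three library SD while starting fluorescence stays within three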;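 also: channel opened by potassium depolarization with thallium stimulus after 20 min compound exposure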
KCNK9 inh: blocks the human KCNK9 two-pore domain potassium channel | Q9NPC2 | HEK293 KCNK9, FluxOR thallium flux fluorescence; active compounds read low | B-score at 10 µM | actives 1.2% (n = 310,000) | AID 488922;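 active = ratio B-score over 3 SD below the library mean, with starting fluorescence within 5 SD of its mean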;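 also: negative B-score means less thallium flux so channel inhibition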
Target sequence (Q9NPC2 whole entry, looked up, the tested form may be a part): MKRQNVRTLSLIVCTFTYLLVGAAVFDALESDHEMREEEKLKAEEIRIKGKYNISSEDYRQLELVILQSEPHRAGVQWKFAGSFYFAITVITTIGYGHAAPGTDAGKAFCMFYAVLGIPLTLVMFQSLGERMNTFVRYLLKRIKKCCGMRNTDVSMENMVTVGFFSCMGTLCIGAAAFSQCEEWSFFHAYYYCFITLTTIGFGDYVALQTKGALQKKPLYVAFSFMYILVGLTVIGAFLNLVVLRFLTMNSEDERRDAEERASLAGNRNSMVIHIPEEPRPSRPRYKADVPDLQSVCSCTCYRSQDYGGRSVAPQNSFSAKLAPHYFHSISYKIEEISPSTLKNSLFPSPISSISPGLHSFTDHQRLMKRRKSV
hERG rescue: shields human hERG channel from block by proarrhythmic agents; activation (rescue from dofetilide block), less the hit threshold, % at 10 µM; actives 0.51% (n = 310,000); Q12809; CHO-hERG, FluxOR thallium flux, dofetilide IC70 present;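 active = activation above the mean of controls blocked by dofetilide plus 5 SD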;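 also: thallium influx through hERG after potassium depolarization seen as dye fluorescence rise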
KCNK3 block: human KCNK3 channel inhibition, primary screen; O14649; CHO-KCNK3 thallium flux, FluxOR fluorescence; active compounds read low; B-score at 10 µM; actives 0.84% (n = 340,000); AID 602410;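 active = B-score under library mean minus 4 SD, starting fluorescence ratio at most library mean plus 5 SD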;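 also: more negative B-score means stronger inhibition of thallium flux through KCNK3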
KCNQ1 inh valid: human KCNQ1 channel inhibition, validation assay; shares compounds with KCNQ1 block; KCNQ1 cell line, FluxOR thallium flux fluorescence; inhibition, % at 10 µM; actives 93% (n = 1,600); AID 588353;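 active = primary screen active, with duplicate mean exceeding buffer control mean plus 3 SD of buffer wells, cut at about 28% in these data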
CHO KCNQ1 ctr: KCNQ1 inhibitor counter-screen hit in parental CHO cells; shares compounds with KCNQ1 block; parental CHO-K1, FluxOR thallium flux fluorescence ratio; active compounds read low; zero means no signal rise above baseline; fluorescence ratio (Tl flux) at 10 µM; actives 21% (n = 1,600); AID 588366;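 active = mean of duplicate thallium-flux fluorescence ratios in parental host cells more than 5 SD below the buffer control mean, cut at about 0.38 in these data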;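 also: ratio is peak minus minimum fluorescence divided by baseline fluorescence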
KCNQ1 APC inh: human KCNQ1 inhibition validated by electrophysiology; shares compounds with KCNQ1 block; KCNQ1-CHO cells, automated patch clamp current; calls only at 10 µM; actives 20% (n = 490); AID 624120;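 active = KCNQ1 current drop exceeding 3 SD of negative control wells, seen in both duplicate runs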;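 also: steady state current during a 2 s step from -80 to +40 mV; negative values mean current inhibition and positive values mean potentiation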
KCNQ2 inh: KCNQ1 inhibitor that also blocks rat KCNQ2 channel; shares compounds with KCNQ1 block; KCNQ2 cells, FluxOR thallium flux fluorescence; inhibition, % at 10 µM; actives 71% (n = 1,600);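 active = mean percent inhibition of the KCNQ2 thallium signal more than 5 SD above the buffer-only control wells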;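 also: KCNQ2 expressed in CHO cells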
KCNQ1 KCNE1 spec: human KCNQ1/KCNE1 inhibition in KCNQ1 specificity screen; shares compounds with KCNQ1 block; KCNQ1/KCNE1 cells, FluxOR thallium flux fluorescence; actives 77% (n = 1,600); inhibition, % at 10 µM;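 active = mean percent inhibition of duplicate wells above the buffer-only control mean plus 3 SD of those controls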
KCNK9 block conf: confirmation of human KCNK9 potassium channel inhibitors | inhibition, % at 10 µM | AID 492992 | HEK293 KCNK9 cells, FluxOR thallium flux fluorescence | actives 43% (n = 4,900) | shares compounds with KCNK9 inh;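 active = thallium signal inhibited by more than 5 SD of the compound-free buffer control wells, on both duplicate plates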
Kir21 sel: mouse Kir2.1 off-target activity of KCNK9 modulators | AID 492993 | inhibition, % at 10 µM | actives 4% (n = 4,900) | shares compounds with KCNK9 inh | Kir2.1 cells, FluxOR thallium flux fluorescence;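 active = thallium signal drop more than 5 SD beyond the mean of the no-compound control wells, seen in both duplicate plates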;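 also: signal is fluorescence rise after thallium addition divided by baseline fluorescence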
HEK293 Tl ctr: second counter-screen for KCNK9 modulators: effect in non-induced cells | shares compounds with KCNK9 inh | inhibition, % at 10 µM | non-induced KCNK9-HEK293, FluxOR thallium flux | actives 40% (n = 4,900);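 active = thallium signal drop beyond 5 SD of the untreated control mean, on both duplicate plates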
KCNK3 inh conf: human KCNK3 channel inhibition, confirmation assay. CHO-KCNK3 thallium flux, FluxOR fluorescence; 0% buffer, 100% carvedilol maximal block. shares compounds with KCNK3 block. ratio percent of control, % at 10 µM. actives 99% (n = 2,400);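 active = ratio percent of control, averaged over triplicates, above buffer control mean plus 5 SD, cut at about 64% in these data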;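 also: ratio is the fluorescence rise from min to max over baseline after thallium stimulus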
KCNK3 uninduced: activity in cells without induced KCNK3 expression; shares compounds with KCNK3 block; non-induced KCNK3 parental cells, FluxOR thallium flux; active compounds read low; thallium flux ratio (lower = more inhibition) at 10 µM; actives 40% (n = 2,400); AID 651747;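 active = thallium flux ratio, averaged over three wells, more than 5 SD below the buffer control mean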;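 also: host cells are CHO cells without KCNK3 induction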
Each line names hits and unclear results; the compound was inactive in the other large screens (follow-up assays come after a bar, where shown). In the library only some 3.8% were active in any assay of this set; here they are far more common.

Cc1nc(N2CCN(Cc3ccc4c(c3)OCO4)CC2)c2cc(-c3ccccc3)sc2n1	KCNQ1 block 7, KCNK3 block -10 | KCNQ1 inh valid 118 | CHO KCNQ1 ctr inactive | KCNQ1 APC inh inactive | KCNQ2 inh 111% | KCNQ1 KCNE1 spec 130% | KCNK3 inh conf 95 | KCNK3 uninduced inactive
COc1cc(C)ccc1OCCOCCOc1cc(C)c(C)cc1Br	none | KCNK9 block conf inactive | Kir21 sel inactive | HEK293 Tl ctr inactive
CSc1ccc(CN(C)C(C)C(=O)NCC2CCCCC2)cc1 (centres undefined)	KCNQ1 block 6, KCNK3 block -9.4 | KCNQ1 inh valid 66 | CHO KCNQ1 ctr inactive | KCNQ2 inh 69% | KCNQ1 KCNE1 spec 80% | KCNK3 inh conf 95 | KCNK3 uninduced inactive
COCC(C)N1C(=O)Cc2c1nc(N)c1c(N)nc(N3CCN(c4ccccc4F)CC3)c(C#N)c21 (centres undefined)	KCNQ1 block 6, KCNK9 inh -11 | KCNQ1 inh valid 152 | CHO KCNQ1 ctr inactive | KCNQ1 APC inh inactive | KCNQ2 inh inactive | KCNQ1 KCNE1 spec active | KCNK9 block conf 62% | Kir21 sel inactive | HEK293 Tl ctr inactive | KCNK3 inh conf 115 | KCNK3 uninduced 0.15
Cc1ccc(OCCCn2ccnc2)cc1C	none
CCc1ccc(CN(C)C(=O)c2cc(COc3cccc4cnccc34)on2)cc1	KCNQ1 block 11, KCNK9 inh -10, KCNK3 block -14 | KCNQ1 inh valid 160 | CHO KCNQ1 ctr 0.33 | KCNQ2 inh 132% | KCNQ1 KCNE1 spec active | KCNK9 block conf inactive | Kir21 sel inactive | HEK293 Tl ctr inactive | KCNK3 inh conf 127 | KCNK3 uninduced 0.15
C[C@H](CO)N1C[C@H](C)[C@@H](CN(C)Cc2ccc3c(c2)OCO3)Oc2ccc(NS(C)(=O)=O)cc2C1=O	none (no result: Kir21 block, KCNQ1 pot, KCNQ1 block, KCNK9 inh, hERG rescue)
O=C(CNCc1ccccc1Cl)Nc1ccccc1N1CCCCC1	KCNQ1 block 7, KCNK3 block -8.9 | KCNQ1 inh valid 96 | CHO KCNQ1 ctr inactive | KCNQ1 APC inh active | KCNQ2 inh 115% | KCNQ1 KCNE1 spec 109% | KCNK3 inh conf 114 | KCNK3 uninduced 0.15
